According to paper PMC5132082 (Clinical Pharmacology in Drug Development, 2016):
Like-named read-outs stand apart in the source and are kept apart here. Marks after values point to notes of the source that are not given here.

Assays:
[1] = cited from earlier work
[2] = cited from earlier work; remark: listed apart in the source
[3] = format: in vivo, human; details: M12
Summary of the method: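 Urine collected predose (≤60 min before dosing) and over 0‒8, 8‒24, 24‒48 and 48‒72 h postdose. M12 measured by achiral LC-MS/MS (LLOQ 5 ng/mL). Excreted amount = urine concentration × interval urine volume. Renal clearance = cumulative 72-h urinary M12 divided by plasma AUC0–72. Summarised descriptively by group.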

[4] = format: in vivo, human; details: for AUC0–∞ ratio of geometric means (90%CI) / Cmax ratio of geometric means (90%CI) / CL/F ratio of geometric means (90%CI) / Vz/F ratio of geometric means (90%CI): ANOVA; for Tmax median difference (90%CI): Hodges-Lehmann estimate; for t1/2 geometric mean difference: severely renal impaired vs healthy matched
[5] = moderate and severe hepatic impairment; cited from earlier work
[6] = population pharmacokinetic model built in a phase 3 study; cited from earlier work
[7] = Safety monitoring; format: in vivo, human; details: for subjects reporting AEs: single oral 30 mg
Summary of the method: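 Subjects were confined from the evening before dosing through the PK sampling period. Monitoring ran throughout the study and covered adverse events, complete physical examinations, vital signs, 12-lead ECGs, clinical laboratory safety tests and prior and concomitant medications. Follow-up safety visit 11‒18 days after dosing.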

[8] = cited from earlier work; remark: listed apart in the source
[9] = M12, mild renal impaired/healthy matched
[10] = M12, moderate renal impaired/healthy matched
[11] = M12, severe renal impaired/healthy matched
[12] = M12, subjects with mild renal impairment
[13] = M12, subjects with moderate renal impairment
[14] = M12, subjects with severe renal impairment
[15] = healthy subjects, single oral dose
[16] = apremilast, mild renal impaired/healthy matched
[17] = apremilast, moderate renal impaired/healthy matched
[18] = apremilast, moderate renal impairment group
[19] = apremilast, severe renal impaired/healthy matched
[20] = apremilast, severe renal impairment vs healthy matched
[21] = apremilast, subjects with severe renal impairment

SMILES: CCOc1cc([C@@H](CS(C)(=O)=O)N2C(=O)c3cccc(NC(C)=O)c3C2=O)ccc1O[C@@H]1O[C@H](C(=O)O)[C@@H](O)[C@H](O)[C@H]1O [M12, O‐desmethyl apremilast glucuronide]
- pharmacological activity [1]: pharmacologically inactive
- share of the circulating radioactivity ([2]; after a single oral dose of [14C]apremilast): 39%
- geometric mean renal clearance ([3]; healthy subjects matched with subjects with mild renal impairment): 3.67 L/h
- geometric mean renal clearance ([3]; healthy subjects matched with subjects with moderate renal impairment): 3.02 L/h
- renal clearance decreased ([3]; subjects with mild or moderate renal impairment): ≈ 40%
- geometric mean renal clearance ([3]; subjects with mild renal impairment, urine 0-72 h / plasma AUC 0-72 h): 2.35 L/h
- geometric mean renal clearance ([3]; subjects with moderate renal impairment): 1.84 L/h
- AUC0–∞ ratio of geometric means (90%CI) [4, 9]: 129.6 (99.5–168.8) %
- Cmax ratio of geometric means (90%CI) [4, 9]: 130.8 (91.7–186.6) %
- AUC0–∞ ratio of geometric means (90%CI) [4, 10]: 161.4 (122.8–212.3) %
- Cmax ratio of geometric means (90%CI) [4, 10]: 116.9 (81.9–166.8) %
- Tmax median difference (90%CI) ([4]; M12, severe renal impaired vs healthy matched): 6.25 (2.975–11.0) h
- AUC0–∞ ratio of geometric means (90%CI) [4, 11]: 291.7 (204.3–416.4) %
- Cmax ratio of geometric means (90%CI) [4, 11]: 142.9 (106.3–192.1) %
- t1/2 geometric mean difference ([4]; M12): 10.498 ^d (NC) h
- AUC0–∞ higher than in healthy matched subjects [4, 12]: 29.6%
- Cmax higher than in healthy matched subjects [4, 12]: 30.8%
- AUC0–∞ higher than in healthy matched subjects [4, 13]: 61.4%
- Cmax higher than in healthy matched subjects [4, 13]: 16.9%
- Tmax delayed compared with healthy matched subjects ([4]; M12, subjects with renal impairment (severe study), P ≤ .05): ≈ 6.25 hours
- increase in AUC0–∞ vs healthy matched subjects [4, 14]: 191.7%
- increase in Cmax vs healthy matched subjects [4, 14]: 42.9%

SMILES: CCOc1cc([C@@H](CS(C)(=O)=O)N2C(=O)c3cccc(NC(C)=O)c3C2=O)ccc1OC [apremilast]
- effect of hepatic impairment on pharmacokinetic profile [5]: largely unaffected
- disease effect of PsA: slower clearance [6]: ≈ 36%
- absolute bioavailability [2, 15]: ≈ 73%
- given dose excreted in urine unchanged [2, 15]: ≈ 3%
- deaths or AEs leading to discontinuation ([7]; both studies): No deaths or AEs leading to discontinuation occurred
- overall safety finding ([7]; both studies, single oral 30-mg dose): no unexpected AEs or safety signals
- subjects with AEs considered possibly related to study medication or procedures ([7]; healthy matched group of severe study): 2
- subjects reporting AEs ([7]; healthy matched group of severe study (n = 8)): 2
- subjects with AEs suspected to be related to study medication or procedures ([7]; healthy matched groups of mild and moderate study): 3
- subjects reporting AEs ([7]; healthy matched groups of mild and moderate study (n = 16)): 5
- subjects with AEs suspected to be related to study medication or procedures ([7]; mild renal impairment group): 2
- subjects reporting AEs ([7]; mild renal impairment group (n = 8)): 2
- subjects with AEs suspected to be related to study medication or procedures ([7]; moderate renal impairment group): 1
- subjects reporting AEs ([7]; moderate renal impairment group (n = 8)): 2
- subjects with AEs considered possibly related to study medication or procedures ([7]; severe renal impairment group): 3
- subjects reporting AEs ([7]; severe renal impairment group (n = 8)): 4
- Tmax median difference (90%CI) ([4]; apremilast, mild renal impaired vs healthy matched): 0.0 (‐1.00 to 1.00) P > .9999 h
- AUC0–∞ ratio of geometric means (90%CI) [4, 16]: 85.9 (65.8–112.0) %
- CL/F ratio of geometric means (90%CI) [4, 16]: 116.5 (89.3–151.9) %
- Cmax ratio of geometric means (90%CI) [4, 16]: 106.2 (84.7–133.1) %
- Vz/F ratio of geometric means (90%CI) [4, 16]: 120.4 (92.2–157.2) %
- Tmax median difference (90%CI) ([4]; apremilast, moderate renal impaired vs healthy matched): 1.0 (‐0.50 to 2.50) P = .25 h
- AUC0–∞ ratio of geometric means (90%CI) [4, 17]: 122.1 (93.6–159.3) %
- CL/F ratio of geometric means (90%CI) [4, 17]: 81.9 (62.8–106.8) %
- Cmax ratio of geometric means (90%CI) [4, 17]: 87.5 (69.8–109.7) %
- Vz/F ratio of geometric means (90%CI) [4, 17]: 103.2 (79.0–134.8) %
- AUC0–∞ higher relative to healthy matched subjects [4, 18]: ≈ 22%
- Cmax lower relative to healthy matched subjects [4, 18]: ≈ 13%
- Tmax median difference (90%CI) ([4]; apremilast, severe renal impaired vs healthy matched): 0.00 (‐1.5 to 1.5) P > .9999 h
- Vz/F ratio of geometric means ([4]; apremilast, severe renal impaired/healthy matched, 90%CI not calculated): 67.35 (NC) %
- AUC0–∞ ratio of geometric means (90%CI) [4, 19]: 188.5 (132.5–268.0) %
- CL/F ratio of geometric means (90%CI) [4, 19]: 53.10 (37.3–75.4) %
- Cmax ratio of geometric means (90%CI) [4, 19]: 141.6 (102.9–194.8) %
- VZ/F decreased [4, 20]: ~32.7%
- t1/2 prolonged [4, 20]: ≈ 27%
- t1/2 geometric mean difference ([4]; apremilast): 2.485 ^d (NC) h
- AUC0–∞ higher compared with healthy matched subjects [4, 21]: 88.5% and ≈ 89%
- Cmax higher compared with healthy matched subjects [4, 21]: 41.6%
- apparent clearance relative to that of healthy matched subjects [4, 21]: ≈ 53%

SMILES: CCOc1cc(CC(=O)N[C@@H](CC(C)C)c2ccccc2N2CCCCC2)ccc1C(=O)O [repaglinide]
- fraction of unchanged drug excreted through urine (fe) ([8]; healthy volunteers): < 0.1%
- mean half-life increase ([8]; subjects with severe renal impairment, after 1 week of treatment): ~4 fold
